Test results taken from ChEMBL document CHEMBL1132566, “A new class of pseudopeptide antagonists of the kinin B1 receptor containing alkyl spacers” (J Med Chem, 1999).
Activity calls are given as the source filed them. The rule behind the calls is not given here. Where a SMILES comes first, the peptide text is derived from it. [ ]: non-standard residue; d: D form. Oic = O=C(O)[C@@H]1C[C@@H]2CCCC[C@@H]2N1; d2Nal = N[C@H](Cc1ccc2ccccc2c1)C(=O)O; Hyp = O=C(O)[C@@H]1C[C@@H](O)CN1; dTic = O=C(O)[C@H]1Cc2ccccc2CN1; 2Thi = N[C@@H](Cc1cccs1)C(=O)O

Experiments:
Format in all cases: functional, tissue-based
B1 bradykinin receptor = molecular target: T1, B1 bradykinin receptor (Rattus norvegicus, UniProt P97583); assay: Antagonistic activity against Bradykinin receptor B1 of rat ileum longitudinal smooth muscle.; details: for Kb: read-out: pA2 (converted)
T1 sequence (P97583 whole entry): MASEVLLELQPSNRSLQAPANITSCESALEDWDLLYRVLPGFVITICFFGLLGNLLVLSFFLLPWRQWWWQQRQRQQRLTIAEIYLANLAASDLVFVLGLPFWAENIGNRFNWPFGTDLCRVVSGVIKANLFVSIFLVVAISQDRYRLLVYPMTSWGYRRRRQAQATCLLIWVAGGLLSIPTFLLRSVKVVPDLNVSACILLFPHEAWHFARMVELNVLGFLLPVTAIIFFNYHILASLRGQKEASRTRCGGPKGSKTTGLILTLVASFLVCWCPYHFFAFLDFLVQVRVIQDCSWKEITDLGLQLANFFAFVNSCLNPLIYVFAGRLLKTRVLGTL
Outline: (§1)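 Rat ileum longitudinal muscle-myenteric plexus strips in oxygenated (95% O2/5% CO2) Krebs with indomethacin, guanethidine (3 μM each), chlorpheniramine, atropine (1 μM each). Cumulative desArg9-BK curves with thiorphan, bestatin, captopril (1 μM each); antagonist given 15 min before repeat curve at 1–10 μM. Contraction read-out; pA2 (dose ratio 2), mean ± SE of 4–15 experiments.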

B2 bradykinin receptor = molecular target: T2, B2 bradykinin receptor (Cavia porcellus, UniProt O70526); assay: (§2) Antagonistic activity against Bradykinin receptor B2 of guinea pig ileum longitudinal smooth muscle.; details: for Kb: read-out: pA2 (converted)
T2 sequence (O70526 whole entry): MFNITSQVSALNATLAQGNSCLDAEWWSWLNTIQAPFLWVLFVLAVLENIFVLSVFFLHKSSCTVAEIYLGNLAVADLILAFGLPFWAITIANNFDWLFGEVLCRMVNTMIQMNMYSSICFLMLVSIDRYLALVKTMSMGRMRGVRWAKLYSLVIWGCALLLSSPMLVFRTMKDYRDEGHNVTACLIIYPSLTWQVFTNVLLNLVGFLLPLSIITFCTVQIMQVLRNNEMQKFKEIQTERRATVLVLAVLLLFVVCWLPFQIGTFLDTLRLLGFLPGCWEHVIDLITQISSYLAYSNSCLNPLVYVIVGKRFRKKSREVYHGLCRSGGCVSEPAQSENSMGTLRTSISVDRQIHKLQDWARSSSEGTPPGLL
Outline: as §1, with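 “Guinea pig” for “Rat”, “BK” for “desArg9-BK”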

[1] = molecular target: T3, B2 bradykinin receptor (Cavia porcellus) (UniProt O70526); assay: as §2
T3 sequence (whole entry): T2 sequence (O70526 whole entry)
Outline: as §1, with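 “Guinea pig” for “Rat”, “BK” for “desArg9-BK”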

SMILES	Kb (B1 bradykinin receptor) [µM]	Kb (B2 bradykinin receptor) [µM]	pA2 [1]	pA2 (B1 bradykinin receptor)	pA2 (B2 bradykinin receptor)
NCCCC[C@H](NC(=O)[C@@H](N)CCCCN)C(=O)N[C@@H](CCCN=C(N)N)C(=O)NCCCCCCCCCCC(=O)N[C@@H](CO)C(=O)N[C@@H](C(=O)N1[C@@H](C(=O)O)C[C@@H]2CCCC[C@@H]21)C1Cc2ccccc2C1	–	–	–	6.3	5.5
NC(N)=NCCC[C@@H](N)C(=O)N[C@@H](CCCN=C(N)N)C(=O)NCCCCCCCC(=O)N[C@@H](CO)C(=O)N1Cc2ccccc2C[C@@H]1C(=O)N1[C@H](C(=O)O)C[C@@H]2CCCC[C@@H]21	3.98	–	inactive	–	–
NC(N)=NCCC[C@@H](N)C(=O)N[C@@H](CCCN=C(N)N)C(=O)NCC(=O)NC1(C(=O)NCC(=O)N[C@@H](CO)C(=O)N2Cc3ccccc3C[C@@H]2C(=O)N2[C@H](C(=O)O)C[C@@H]3CCCC[C@@H]32)CCCCCC1	6.31	–	inactive	–	–
NCCCC[C@H](NC(=O)[C@@H](N)CCCCN)C(=O)N[C@@H](CCCN=C(N)N)C(=O)N1CCC[C@H]1C(=O)N1C[C@H](O)C[C@H]1C(=O)NCC(=O)N[C@H](C(=O)N[C@@H](CO)C(=O)N[C@@H](C(=O)N1[C@H](C(=O)O)C[C@@H]2CCCC[C@@H]21)C1Cc2ccccc2C1)C1Cc2ccccc2C1	0.00794	3.16	–	–	–
NC(N)=NCCC[C@@H](N)C(=O)N[C@@H](CCCN=C(N)N)C(=O)NC1(C(=O)N[C@@H](CO)C(=O)N2Cc3ccccc3C[C@@H]2C(=O)N2[C@H](C(=O)O)C[C@@H]3CCCC[C@@H]32)CCCCCCCC1	6.31	–	inactive	–	–
NC(N)=NCCC[C@@H](N)C(=O)N[C@@H](CCCN=C(N)N)C(=O)NCCCCCCCCCCC(=O)N[C@@H](CO)C(=O)N1Cc2ccccc2C[C@@H]1C(=O)N1[C@H](C(=O)O)C[C@@H]2CCCC[C@@H]21	0.0794	–	inactive	–	–
NC(N)=NCCC[C@@H](N)C(=O)N[C@@H](CCCN=C(N)N)C(=O)NCCCC(=O)NC1(C(=O)NCCCC(=O)N[C@@H](CO)C(=O)N2Cc3ccccc3C[C@@H]2C(=O)N2[C@H](C(=O)O)C[C@@H]3CCCC[C@@H]32)CCCCCC1	2	> 10	–	–	–
NC(N)=NCCC[C@@H](N)C(=O)N[C@@H](CCCN=C(N)N)C(=O)NCCC(=O)NC1(C(=O)NCCC(=O)N[C@@H](CO)C(=O)N2Cc3ccccc3C[C@@H]2C(=O)N2[C@H](C(=O)O)C[C@@H]3CCCC[C@@H]32)CCCCCC1	2.51	–	inactive	–	–
NC(N)=NCCC[C@@H](N)C(=O)N[C@@H](CCCN=C(N)N)C(=O)NCCCCCCCCCCC(=O)N[C@@H](CO)C(=O)N[C@@H](C(=O)N1[C@@H](C(=O)O)C[C@H]2CCCC[C@H]21)C1Cc2ccccc2C1	–	–	–	6.3	6
NC(N)=NCCC[C@@H](N)C(=O)N[C@@H](CCCN=C(N)N)C(=O)NCCCCCCCCCCCC(=O)N[C@@H](CO)C(=O)N1Cc2ccccc2C[C@@H]1C(=O)N1[C@H](C(=O)O)C[C@@H]2CCCC[C@@H]21	0.1	3.98	–	–	–
NC(N)=NCCC[C@@H](N)C(=O)N[C@@H](CCCN=C(N)N)C(=O)NCCCCCC(=O)N[C@@H](CO)C(=O)N1Cc2ccccc2C[C@@H]1C(=O)N1[C@H](C(=O)O)C[C@@H]2CCCC[C@@H]21	2	–	inactive	–	–
NC(N)=NCCC[C@@H](N)C(=O)N[C@@H](CCCN=C(N)N)C(=O)NC1(C(=O)N[C@@H](CO)C(=O)N2Cc3ccccc3C[C@@H]2C(=O)N2[C@H](C(=O)O)C[C@@H]3CCCC[C@@H]32)CCCCCC1	1.26	–	inactive	–	–
NCCCC[C@H](NC(=O)[C@@H](N)CCCCN)C(=O)N[C@@H](CCCN=C(N)N)C(=O)NCCCCCCCCCCC(=O)N[C@@H](CO)C(=O)N1Cc2ccccc2C[C@@H]1C(=O)N1[C@H](C(=O)O)C[C@@H]2CCCC[C@@H]21	0.794	–	inactive	–	–
NC(N)=NCCC[C@@H](N)C(=O)N[C@@H](CCCN=C(N)N)C(=O)NCCCCCCCCCCC(=O)N[C@@H](CO)C(=O)N[C@@H](C(=O)N1[C@H](C(=O)N[C@@H](CCCN=C(N)N)C(=O)O)C[C@@H]2CCCC[C@@H]21)C1Cc2ccccc2C1	10	0.794	–	–	–
NCCCCC(N)C(=O)N[C@@H](CCCN=C(N)N)C(=O)NCCCCCCCCCCC(=O)N[C@@H](CO)C(=O)N1Cc2ccccc2C[C@@H]1C(=O)N1[C@H](C(=O)O)C[C@@H]2CCCC[C@@H]21 (stereo in doubt)	1	–	inactive	–	–

Other lines, results leading:

Kb (B1 bradykinin receptor) [µM]	Kb (B2 bradykinin receptor) [µM]	pA2 [1]	pA2 (B1 bradykinin receptor)	pA2 (B2 bradykinin receptor)	SMILES
0.02	0.00631	–	–	–	NC(N)=NCCC[C@@H](N)C(=O)N[C@@H](CCCN=C(N)N)C(=O)N1CCC[C@H]1C(=O)N1C[C@H](O)C[C@H]1C(=O)NCC(=O)N[C@H](C(=O)N[C@@H](CO)C(=O)N[C@@H](C(=O)N1[C@H](C(=O)N[C@@H](CCCN=C(N)N)C(=O)O)C[C@@H]2CCCC[C@@H]21)C1Cc2ccccc2C1)C1Cc2ccccc2C1
10	–	inactive	–	–	NC(N)=NCCC[C@@H](N)C(=O)N[C@@H](CCCN=C(N)N)C(=O)NC1(C(=O)N[C@@H](CO)C(=O)N2Cc3ccccc3C[C@@H]2C(=O)N2[C@H](C(=O)O)C[C@@H]3CCCC[C@@H]32)CCCCC1
0.0631	1	–	–	–	CC[C@H](C)[C@H](NC(=O)[C@@H](Cc1ccc2ccccc2c1)NC(=O)[C@H](CO)NC(=O)[C@H](Cc1ccccc1)NC(=O)CNC(=O)[C@@H]1CCCN1C(=O)[C@@H]1CCCN1C(=O)[C@H](CCCN=C(N)N)NC(=O)[C@H](CCCCN)NC(C)=O)C(=O)O (Ac-KRPPGFS[d2Nal]I-OH)
0.251	–	inactive	–	–	CC(=O)N[C@@H](CCCCN)C(=O)N[C@@H](CCCN=C(N)N)C(=O)NCCCCCCCCCCC(=O)N[C@@H](CO)C(=O)N1Cc2ccccc2C[C@@H]1C(=O)N1[C@H](C(=O)O)C[C@@H]2CCCC[C@@H]21
0.1	1.26	–	–	–	CC[C@H](C)[C@H](NC(=O)[C@@H](Cc1ccc2ccccc2c1)NC(=O)[C@H](CO)NC(=O)CCCCCCCCCCNC(=O)[C@H](CCCN=C(N)N)NC(=O)[C@H](CCCCN)NC(C)=O)C(=O)O
0.158	2	–	–	–	N=C(N)NCCC[C@@H](N)C(=O)N[C@@H](CCCNC(=N)N)C(=O)N1CCC[C@H]1C(=O)N1C[C@H](O)C[C@H]1C(=O)NCC(=O)N[C@@H](Cc1cccs1)C(=O)N[C@@H](CO)C(=O)N1Cc2ccccc2C[C@@H]1C(=O)N1[C@H](C(=O)O)C[C@@H]2CCCC[C@@H]21 (H-[dR]RP[Hyp]G[2Thi]S[dTic][Oic]-OH)
3.16	> 10	–	–	–	NC(N)=NCCC[C@@H](N)C(=O)N[C@@H](CCCN=C(N)N)C(=O)NC1(C(=O)N[C@@H](CO)C(=O)N2Cc3ccccc3C[C@@H]2C(=O)N2[C@H](C(=O)O)C[C@@H]3CCCC[C@@H]32)CCCCCCC1
